Test results taken from article PMC4659352 (Molecular cancer therapeutics, 2014).
*1 amine or outer side, *2 acyl side, *3 side chain or, on linkers, in order; H or OH if unused. Where a SMILES comes first, the peptide text is derived from it. [ ]: non-standard residue; d: D form. γGlu = O=C(O)[C@H](CCC(=O)[*:2])N[*:1]

Columns and labels:
LNCaP xenografts = test: LNCaP subcutaneous xenograft therapy study; format: in vivo, mouse
[1] = test system: primary and metastatic tumor models; conditions: intratumoral or systemic injection; ref [22], [23]; cited from earlier work
CWR22Rv1 xenografts = test: CWR22Rv1 subcutaneous xenograft therapy study; format: in vivo, mouse; conditions: 7 mg/kg tail vein at days 0, 3, 6, 9
healthy nude mice = test: Toxicity study in healthy nude mice; format: in vivo, mouse
PC3 = test: MTT cell viability assay, PC3; format: cell-based, human; conditions: PSMA-null PC3, standard culture conditions with 10% fetal bovine serum, 72 hours
Procedure, shortened: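 PC3 cells (about 3,000 per well) were kept in RPMI-1640 with 10% FBS, 1% pen/strep and 2 mmol/L L-glutamine at 37°C and 5% CO2. They were exposed to a concentration range of test compound for 72 hours. Viability was read by MTT, and IC50 was calculated.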

[2] = Solubility of the propeptides at dosing; format: physicochemical; conditions: dissolved in DMSO and diluted in sterile PBS, 5% v/v DMSO
PSMA = PSMA (Homo sapiens, UniProt Q04609); test: Protease digestion with purified recombinant PSMA monitored by MALDI-TOF; format: biochemical
PC3 xenografts = conditions: PC3 (PSA-, PSMA-) xenograft, 7 mg/kg tail vein at days 0, 3, 6, 9
human red blood cells = test: Hemolysis assay with washed human red blood cells; format: cell-based; conditions: 1 µmol/L peptide, 2% v/v human RBC, 1 hour, 37°C
Procedure, shortened: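 Test compound was dissolved in DMSO and diluted in 1× PBS to 100, 10 and 1 µmol/L. It was incubated with washed human RBCs (2% v/v) for 1 hour at 37°C. RBCs in PBS alone served as zero lysis and 1% Triton X-100 as 100% lysis. Cells were pelleted and supernatant absorbance read at 540 nm, in triplicate.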

PSA = PSA substrate sequence used in PSA1 and PSA2; ref [27]; cited from earlier work
[3] = 7 mg/kg tail vein at days 0, 3, 6, 9

Sequence of PSMA (Q04609 whole entry): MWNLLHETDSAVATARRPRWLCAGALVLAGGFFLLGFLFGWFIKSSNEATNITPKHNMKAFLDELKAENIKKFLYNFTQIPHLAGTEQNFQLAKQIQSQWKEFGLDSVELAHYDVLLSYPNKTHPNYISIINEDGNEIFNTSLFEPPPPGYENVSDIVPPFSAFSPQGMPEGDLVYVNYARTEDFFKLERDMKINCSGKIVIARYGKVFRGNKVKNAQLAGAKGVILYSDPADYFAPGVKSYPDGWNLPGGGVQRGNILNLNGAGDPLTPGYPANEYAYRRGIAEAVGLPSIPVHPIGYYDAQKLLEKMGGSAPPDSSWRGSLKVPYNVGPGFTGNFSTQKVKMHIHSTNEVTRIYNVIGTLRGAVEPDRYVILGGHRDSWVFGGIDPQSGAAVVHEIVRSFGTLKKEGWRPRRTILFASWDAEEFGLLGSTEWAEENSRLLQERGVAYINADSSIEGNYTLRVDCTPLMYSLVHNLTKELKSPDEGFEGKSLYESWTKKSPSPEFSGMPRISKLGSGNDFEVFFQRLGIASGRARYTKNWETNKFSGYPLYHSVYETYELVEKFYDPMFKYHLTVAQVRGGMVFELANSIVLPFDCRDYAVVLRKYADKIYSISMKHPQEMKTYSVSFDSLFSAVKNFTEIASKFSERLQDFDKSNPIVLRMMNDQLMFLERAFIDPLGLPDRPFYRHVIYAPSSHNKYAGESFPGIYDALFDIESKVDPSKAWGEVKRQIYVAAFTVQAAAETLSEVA

CC(C)C[C@H](NC(=O)[C@H](CC(C)C)NC(=O)[C@@H](CCCCN)NC(=O)[C@H](CC(C)C)NC(=O)[C@H](CC(C)C)NC(=O)[C@H](CCCCN)NC(=O)[C@@H](CCCCN)NC(=O)[C@@H](CC(C)C)NC(=O)[C@H](CC(C)C)NC(=O)[C@@H](CCCCN)NC(=O)[C@H](CCCCN)NC(=O)[C@H](CC(C)C)NC(=O)[C@@H](CC(C)C)NC(=O)[C@H](CCCCN)NC(=O)[C@@H](N)CC(C)C)C(N)=O [KLL, reference compound] (H-LK[dL]LK[dK]L[dL][dK]KLL[dK]LL-NH2)
tumor growth compared with the saline control at day 9 (LNCaP xenografts; [3]): Inhibition of tumor growth
effect on tumor growth [1]: inhibit the growth of primary and metastatic tumor models
tumor volume by day 28 relative to the γE-KLL arm (CWR22Rv1 xenografts): double the volume of the γE-KLL–treated arm

CC(C)C[C@H](NC(=O)[C@H](CC(C)C)NC(=O)[C@@H](CCCCN)NC(=O)[C@H](CC(C)C)NC(=O)[C@H](CC(C)C)NC(=O)[C@H](CCCCN)NC(=O)[C@@H](CCCCN)NC(=O)[C@@H](CC(C)C)NC(=O)[C@H](CC(C)C)NC(=O)[C@@H](CCCCN)NC(=O)[C@H](CCCCN)NC(=O)[C@H](CC(C)C)NC(=O)[C@@H](CC(C)C)NC(=O)[C@H](CCCCN)NC(=O)[C@@H](N)CC(C)C)C(=O)N[C@@H](CCC(=O)N[C@@H](CCC(=O)N[C@@H](CCC(=O)N[C@@H](CCC(=O)N[C@@H](CCC(=O)N[C@@H](CCC(=O)N[C@@H](CCC(=O)O)C(=O)O)C(=O)O)C(=O)O)C(=O)O)C(=O)O)C(=O)O)C(=O)O [γE-KLL] (H-LK[dL]LK[dK]L[dL][dK]KLL[dK]LL[γGlu][γGlu][γGlu][γGlu][γGlu][γGlu]E-OH; N-terminus assumed)
Treated tumor/Control tumor (T/C) ratio at day 28 (LNCaP xenografts; [3]): 0.3
tumor growth compared with the saline control at day 9 (LNCaP xenografts; [3]): Inhibition of tumor growth
tumor volume at day 28 (LNCaP xenografts; 7 mg/kg tail vein at days 0, 3, 6, 9, n = 10 mice): 220.3 ± 44.6 mm^3
toxicity in healthy nude mice (healthy nude mice): nontoxic
toxicity in PC3 (PC3): no toxicity
dose above which solubility issues became apparent [2]: above 10 mg/kg
cleavage of the γ-linked glutamic acid inhibitory domain by PSMA (PSMA; 50 µg peptide, 5 µg PSMA, 4 hours, 37°C, pH 7.8, MALDI-TOF): Cleavage of γ-linked glutamic acid residues from the peptide sequence by PSMA was detected
degradation by PSMA in the presence of EDTA (PSMA; PSMA with EDTA in the buffer, MALDI-TOF): no degradation
Treated tumor/Control tumor (T/C) ratio at day 28 (CWR22Rv1 xenografts): 0.3
therapeutic effect in PC3 tumors (PC3 xenografts): No therapeutic effect

H-DDDDDDDLKLLKKLLKKLLKLL-NH2 [D7-KLL-NH2]
hemolysis at 1 µmol/L (human red blood cells): little hemolytic activity

H-LKLLKKLLKKLLKLLDDDDDDD-OH [KLL-D7-OH]
hemolysis at 1 µmol/L (human red blood cells): minimal hemolysis

SSKLQ [SSLQ, serine–serine–lysine–leucine–glutamine]
kcat/km (PSA): 23.6 s^−1 (mol/L)^−1
